Calls of active or inactive are those of the source.
Columns and labels:
[1] = system: Bacillus subtilis; test: Antibacterial activity against Bacillus subtilis 168 ATCC 23857 after 48 hrs by microdilution method; assay type: functional; conditions: subsp. subtilis str. 168 ATCC 23857, 48 h
Outline: (§1)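 Broth microdilution (CLSI M07-A9, modified) in Mueller-Hinton broth; inoculum about 2.5-3 × 10^4 cells/ml mixed 1:1 with serial compound dilutions. Stock solutions in up to 100% DMSO, final DMSO ≤1%. Incubated 35 °C for 48 h.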

[2] = system: Staphylococcus aureus; test: Antibacterial activity against Staphylococcus aureus ATCC 9144 after 48 hrs by microdilution method; assay type: functional; conditions: ATCC 9144, 48 h; outline: as §1
[3] = system: Erythrocyte; test: Hemolytic activity against human RBC measured after 1 hr; assay type: cell-based
Outline: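 Washed human RBCs from a healthy donor (heparinized) at 10% in PBS pH 7.4, mixed 9:1 with serial compound dilutions, 37 °C for 1 h. Baseline set by 0.5% DMSO in 50% PBS, 100% lysis by 0.05% Triton X-100. EC50 is the concentration giving 50% lysis.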

[4] = system: Staphylococcus epidermidis; test: Antibacterial activity against methicillin resistant Staphylococcus epidermidis RP62A ATCC 35984/CCUG 31568 after 48 hrs by microdilution method; assay type: functional; conditions: RP62A ATCC 35984/CCUG 31568, 48 h
Outline: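 Broth microdilution (modified CLSI M07-A9) against the MRSE reference strain. Inoculum of about 2.5-3 × 10^4 cells/ml in Mueller-Hinton broth mixed 1:1 with serial compound dilutions; final DMSO ≤1%. Incubated 35 °C, 48 h.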

[5] = system: Klebsiella pneumoniae; test: Antibacterial activity against Klebsiella pneumoniae clinical isolates after 24 hrs by microdilution method; assay type: functional
Outline: (§2)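 Clinical isolate screen by broth microdilution with about 1-1.2 × 10^6 cells/ml and 24 h incubation. MIC is the lowest concentration with no growth. For isolate collections, MIC90 is the MIC inhibiting ≥90% of isolates. Multidrug resistance was defined as resistance to at least […] antimicrobial class.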

[6] = system: Enterococcus sp.; test: Antibacterial activity against Enterococcus sp. clinical isolates after 24 hrs by microdilution method; assay type: functional; outline: as §2
[7] = system: Bacillus subtilis; test: Induction of membrane disruption in Bacillus subtilis 168 expressing luciferase at 12.5 ug/ml measured up to 60 secs by luminescence assay; assay type: functional, organism-based; conditions: subsp. subtilis str. 168
Outline: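 Luminescence followed up to […]. Fold induction is maximal luminescence relative to chlorhexidine control (31 or 20 µg/ml). Mean ± SD of two experiments.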

[8] = system: Pseudomonas aeruginosa; test: Antibacterial activity against Pseudomonas aeruginosa PAO1 DSM 19880 ATCC 15692 after 48 hrs by microdilution method; assay type: functional; conditions: PAO1 DSM 19880 ATCC 15692, 48 h; outline: as §1
[9] = system: Corynebacterium glutamicum; test: Antibacterial activity against Corynebacterium glutamicum ATCC 13032 after 48 hrs by microdilution method; assay type: functional; conditions: ATCC 13032, 48 h; outline: as §1
[10] = system: Staphylococcus aureus; test: Antibacterial activity against Staphylococcus aureus clinical isolates after 24 hrs by microdilution method; assay type: functional; outline: as §2
[11] = system: Staphylococcus epidermidis; test: Antibiofilm activity against Staphylococcus epidermidis RP62A ATCC 35984/CCUG 31568 incubated for 24 +/- 2 hrs by crystal violet staining based assay; assay type: functional
Outline: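 Mature S. epidermidis RP62A biofilms: filtered overnight TSB culture adjusted to 2 McFarland, diluted in TSB with 1% glucose to about 6 × 10^6 CFU/ml, grown 24 ± 2 h at 37 °C static, then PBS-washed. Compounds in 50% TSBglu added for 24 ± 2 h at 37 °C. Biomass given as % of untreated control; ≥90% eradication threshold. Compounds tested at 2x, 5x and 10x MIC, 4-8 parallels on 2-3 plates, highest and lowest values excluded.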

[12] = system: Escherichia coli; test: Antibacterial activity against Escherichia coli clinical isolates after 24 hrs by microdilution method; assay type: functional; outline: as §2
[13] = system: MRC5; test: Cytotoxicity against human MRC5 cells after 72 hrs by MTS assay; assay type: cell-based; conditions: MRC5, 72 h
Outline: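 MRC-5 lung fibroblasts in DMEM with 10% FBS, 37 °C, 5% CO2; seeded at 4000 cells/well, adhered 24 h, medium replaced. Two-fold dilutions up to 100 µg/ml for 72 h, then MTS for 1 h and absorbance at 485 nm. Controls were 1% DMSO (negative) and 0.5% Triton X-100 (positive). EC50 is the concentration giving 50% inhibition of survival.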

[14] = Selectivity index, ratio of EC50 for human RBC to MIC for methicillin resistant Staphylococcus epidermidis RP62A ATCC 35984/CCUG 31568; assay type: toxicity; conditions: human red blood cells (RBC), read-out: Selectivity Index
Outline: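 SI = hemolytic EC50 / MRSE MIC. Hemolysis: washed human RBCs (heparinized blood, healthy adult donor) at 10% in PBS pH 7.4, mixed 9:1 with serial compound dilutions, 37 °C for 1 h. 0.05% Triton X-100 set 100% lysis, 0.5% DMSO set baseline. MIC from MHB microdilution, 35 °C, […].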

[15] = system: Escherichia coli; test: Antibacterial activity against Escherichia coli ATCC 25922 after 48 hrs by microdilution method; assay type: functional; conditions: ATCC 25922, 48 h; outline: as §1
[16] = system: Pseudomonas aeruginosa; test: Antibacterial activity against Pseudomonas aeruginosa clinical isolates after 24 hrs by microdilution method; assay type: functional; outline: as §2
[17] = Solubility of the compound in PBS

SMILES | MIC [1] [µg/mL] | MIC [2] [µg/mL] | EC50 [3] [µg/mL] | MIC [4] [µg/mL] | MIC [5] [µg/mL] | MIC [6] [µg/mL] | Activity [7] | MIC [8] [µg/mL] | MIC [9] [µg/mL] | MIC [10] [µg/mL] | MBIC=>90 [11] [µg/mL] | MIC [12] [µg/mL] | EC50 [13] [µg/mL] | selectivity ratio [14] | MIC [15] [µg/mL] | MIC [16] [µg/mL] | solubility [17] [µg/mL]
CN(c1cccc(C(=O)NCCNC(=N)N)c1)S(=O)(=O)c1cc(C(C)(C)C)cc(C(C)(C)C)c1.Cl | 4 | 4 | 95 | 4 | 64 | 16 | Active | 32 | 2 | 8 | 40 | 32 | 91 | 24 | 32 | 32 | –
Cl.N=C(N)NCCNC(=O)c1ccc(NS(=O)(=O)c2cc(C(F)(F)F)cc(C(F)(F)F)c2)cc1 | > 128 | > 128 | 64 | > 128 | – | – | – | > 128 | > 128 | – | – | – | > 100 | – | > 128 | – | > 64
CC(C)(C)c1cc(C(C)(C)C)cc(S(=O)(=O)NCCCCNC(=N)N)c1.Cl | 16 | 8 | 110 | 8 | 128 | 32 | – | 64 | 4 | 16 | 40 | 128 | 42 | 14 | 64 | 64 | –
CC(C)(C)c1cc(C(C)(C)C)cc(S(=O)(=O)Nc2ccc(C(=O)NCCNC(=N)N)cc2)c1.Cl | 8 | 4 | 64 | 4 | > 128 | 32 | – | 64 | 4 | 8 | 40 | > 128 | > 100 | 16 | 32 | > 128 | > 64
COc1c(C(C)(C)C)cc(S(=O)(=O)Nc2ccc(C(=O)NCCNC(=N)N)cc2)cc1C(C)(C)C.Cl | 4 | 4 | 64 | 4 | > 128 | 64 | – | 64 | 4 | 8 | 40 | > 128 | > 100 | 16 | 32 | 32 | > 64
CC(C)(C)c1cc(C(C)(C)C)cc(S(=O)(=O)Nc2ccc(CC(=O)NCCNC(=N)N)cc2)c1.Cl | 8 | 16 | 101 | 8 | 128 | 32 | – | 64 | 8 | 16 | 40 | 64 | 55 | 13 | 64 | 64 | –

— ChEMBL document CHEMBL4152356, “Amphipathic sulfonamidobenzamides mimicking small antimicrobial marine natural products; investigation of antibacterial and anti-biofilm activity against antibiotic resistant clinical isolates” (Bioorg Med Chem, 2018)
